Measured values as given in paper PMC4398657 (Bioorganic & medicinal chemistry, 2015).
Marks after values point to notes of the source that are not given here.

Tests used:
[1] = system: wild-type E. coli (AB1157); assay: Checkerboard assay: minimum potentiation concentration; assay type: cell-based, Escherichia coli; conditions: potentiation of LVX and PIP, antibiotic not separated
[2] = system: outer membrane of E. coli strain deficient in AcrAB (HN1159); assay: Nitrocefin influx; assay type: cell-based, Escherichia coli
[3] = system: transmembrane proton gradient, E. coli NCM3722; assay: LacY permease-dependent uptake and accumulation of [3H]-TMG; assay type: cell-based, Escherichia coli; conditions: concentrations up to 20 µM
Summary of the method: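 Whole E. coli cells take up [methyl-³H] β-D-thiogalactopyranoside through the LacY permease, and accumulation depends on proton motive force. The tracer stock was 1 mCi/ml at a specific activity of 7 Ci/mmol. Accumulated radiolabel was measured in the presence of test compound to estimate disruption of the transmembrane proton gradient.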

[4] = system: AcrB (AcrAB-TolC in E. coli); assay: Cell-based assay of kinetic parameters; parameters: species or system Escherichia coli; conditions: manuscript in preparation
[5] = Murine liver microsome stability; assay type: in vitro ADME, mouse; conditions: % remaining after 60 min at 37 °C in the presence of NADPH; 25 µM compound
Summary of the method: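 Pooled mouse liver microsomes (0.5 mg/mL final) with test compound at 25 µM final, in 100 mM potassium phosphate pH 7.4 and 3 mM MgCl₂, with or without 2 mM NADPH (no-NADPH as control); 1 h at 37 °C; stopped with an equal volume of acetonitrile with 0.1% TFA. Value is the compound peak-area ratio of +NADPH to no-NADPH.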

[6] = system: wild-type E. coli (AB1157); conditions: antibacterial activity of the EPI alone; cited from earlier work

Structure (SMILES)	EPI potency / MPC4 in words [1]	inhibition of uptake and accumulation of 3H-TMG [3]	also measured
CC1(C)Cc2c(C#N)c(SCC(=O)c3ccccc3)nc(N3CCOCC3)c2CO1 [Compound 12c]	inactive	–	–
CC1(C)Cc2c(C#N)c(SCC(O)c3ccccc3)nc(N3CCOCC3)c2CO1 (stereo not drawn) [Compound 12d, 6-(2-hydroxy-2-phenylethylthio)-5-cyano-3,3-dimethyl-8-morpholino-3,4-dihydro-1H-pyrano[3,4-c]pyridine]	inactive	–	–
CC1(C)Cc2c(C#N)c(SCCC#N)nc(N3CCOCC3)c2CO1 [Compound 20a]	inactive	–	–
COc1cccc(CCSc2nc(N3CCOCC3)c3c(c2C#N)CC(C)(C)OC3)c1 [Compound 20f]	–	none of the analogs significantly inhibited uptake and accumulation	rate of nitrocefin influx [2]: none of the compounds increased the rate of nitrocefin influx
COCCN1CCN(c2nc(SCCc3ccc(OC)cc3)c(C#N)c3c2COC(C)(C)C3)CC1 [Compound 21f]	–	none of the analogs significantly inhibited uptake and accumulation	–
COCCN1CCN(c2nc(SCCc3ccc(OC)c(OC)c3)c(C#N)c3c2COC(C)(C)C3)CC1 [Compound 21g]	–	none of the analogs significantly inhibited uptake and accumulation	–
CC(=O)Nc1ccc(CCSc2nc(N3CC(C)OC(C)C3)c3c(c2C#N)CC(C)(C)OC3)cc1 (stereo not drawn) [Compound 22f, 6-(4-acetamidophenethylthio)-5-cyano-3,3-dimethyl-8-(2,6-dimethyl-4-morpholino)-3,4-dihydro-1H-pyrano[3,4-c]pyridine]	–	–	potency against AcrB relative to MBX2319 [4]: at least 20 fold; MLMS [5]: 0 ^* %
CC1CN(c2nc(SCCc3ccc(NC(=O)C(F)(F)F)cc3)c(C#N)c3c2COC(C)(C)C3)CC(C)O1 (stereo not drawn) [Compound 22g, 6-[4-(2,2,2-trifluoroacetamido)phenethylthio]-5-cyano-8-(2,6-dimethylmorpholino)-3,3-dimethyl-3,4-dihydro-1H-pyrano[3,4-c]pyridine]	–	–	MLMS [5]: 0 ^* %
C=CC(=O)Nc1ccc(CCSc2nc(N3CC(C)OC(C)C3)c3c(c2C#N)CC(C)(C)OC3)cc1 (stereo not drawn) [Compound 22i, 6-(4-acrylamidophenethylthio)-5-cyano-3,3-dimethyl-8-(2,6-dimethyl-4-morpholino)-3,4-dihydro-1H-pyrano[3,4-c]pyridine]	submicromolar	none of the analogs significantly inhibited uptake and accumulation	–
CC1CN(c2nc(SCCc3ccc(NC(=N)N)cc3)c(C#N)c3c2COC(C)(C)C3)CC(C)O1 (stereo not drawn) [Compound 22k, 6-(4-guanidinophenethylthio)-5-cyano-3,3-dimethyl-8-(2,6-dimethyl-4-morpholino)-3,4-dihydro-1H-pyrano[3,4-c]pyridine]	submicromolar	none of the analogs significantly inhibited uptake and accumulation	–
CC1(C)Cc2c(C#N)c(SCCc3ccccc3)nc(N3CCOCC3)c2CO1 [MBX2319, 3,3-dimethyl-5-cyano-8-morpholino-6-(phenethylthio)-3,4-dihydro-1H-pyrano[3,4-c]pyridine]	–	–	MIC [6]: ≥ 100 µM
